From ChEMBL document CHEMBL4513216, “Probing the Open Global Health Chemical Diversity Library for Multistage-Active Starting Points for Next-Generation Antimalarials” (ACS Infect Dis, 2020) come the findings set out here.

The nature of the data set: Toxicity liver stage against HepG2, at 10uM. Also on record: test concentration 10 uM, cell line HepG2-A16-CD81EGFP. Particulars: human, HepG2-A16-CD81EGFP cells; read-out: INHIBITION
The data set is classed as cell-based. The procedure, abridged: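 Uninfected HepG2-A16-CD81EGFP cells, 3 × 10^3 per well, 1536-well, plated on prespotted compound at 10 μM final, parasite-free screening media added to match infected plates; puromycin 10 μM positive, DMSO 0.5% negative; run in parallel with 48 h PbLuc assay at 37 °C, 5% CO2; viability by CellTiter-Glo luminescence, normalized to controls.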
As to `CC(C)Cc1nc(OCC(N)=O)c(C#N)c2c1CCCC2`, the cytotoxicity at 10 µM was -9.53%.
As to `COc1ccc(-c2csc3c2c(N)nc(=O)n3CCN(C)C)cc1`, the cytotoxicity at 10 µM is -49.9%.
In the case of `Cn1cccc1C(=O)N1CC[C@@H]2[C@@H]1CC(=O)N2CC1CCOCC1`, the cytotoxicity at 10 µM was -2.82%.
The same measure for `CC(C)Nc1nc2c(c(N(C)C)n1)CCN(C(=O)c1cc[nH]n1)CC2`: 6.59%.
Next, `CSc1nc2ncc3c(=O)n(CCN4CCCCC4)ccc3n2n1`: 5.23%; `CN(C)C(=O)C1CCCN(C(=O)c2ccccc2-n2cc(CN)cn2)C1` (stereo not given): 11.6%.
The same measure for `Cc1cc(CCC(=O)O)nc(C2CCCN2c2ccnc(C)n2)n1` (stereo not given): -8.12%.
Take `Cc1cc(CN(C)Cc2ncc(-c3ccccc3)o2)no1`: the cytotoxicity at 10 µM was -13.8%.
Consider `O=c1oc2ccccc2n1CCN(CC1CCOC1)C1CC1` (stereo not given), for which the cytotoxicity at 10 µM turned out to be 4.78%.
In the case of `CCOCCNC(=O)c1cnc(Sc2nccn2C)c(Cl)c1`, the cytotoxicity at 10 µM is -44.6%.
Next, `CCN(C)S(=O)(=O)N1CCC(C(O)c2ccc(F)cc2)CC1` (stereo not given): -22%; `O[C@@H]1CN(Cc2cc(Cl)cc3cccnc23)C[C@@H]1O`: 0.342%.
In the case of `CC(C)c1nnc2n1CC(CNC/C=C/c1ccccc1)CC2` (stereo not given), the cytotoxicity at 10 µM came to 3.76%.
With `COc1ccc(-c2nc(CCNC(=O)NC3CCC(O)CC3)co2)cc1` (stereo not given), the cytotoxicity at 10 µM is 7.66%.
Next, `COCc1cc(N(C)Cc2ncnn2C)nc(C(C)(C)C)n1`: 6.39%; `COc1ccc2c(c1)CCCN2C(=O)CN1CCOC(C)C1` (stereo not given): 2.59%.
As for `COCC(=O)N1CCN(C(=O)C2(c3ccc(C)c(OC)c3)CC2)CC1`, the cytotoxicity at 10 µM is -8.19%.
The same measure for `CNS(=O)(=O)c1cccc(C(C)NCc2cccc(O)c2)c1` (stereo not given): 1.14%; for `CCOc1cc(C)nc(N2CCN(Cc3nccn3CC)CC2)n1`: -3.81%; for `COc1c(CNCc2cccnc2N2CCN(C)CC2)c(C)nn1C`: -134%.
With `COc1cc(OC)cc(C2(O)CCN(Cc3ncc(C)o3)CC2)c1`, the cytotoxicity at 10 µM was 17%.
Take `CCNc1ncc(C(=O)Nc2nnc(N3CCCCC3)[nH]2)s1`: the cytotoxicity at 10 µM was -12.4%.
Take `CCN(C)S(=O)(=O)NCC1(c2ccccc2Br)CC1`: the cytotoxicity at 10 µM is 1.22%.
As for `Cn1cc(N2CCCC(SCc3nc(C4CC4)no3)C2=O)cn1` (stereo not given), the cytotoxicity at 10 µM was determined as 21.8%.
Consider `Cc1cc(NC(=O)CN(CC(C)O)c2ccccc2)on1` (stereo not given), for which the cytotoxicity at 10 µM was -2.15%.
Next, `CC(C)c1nnc(NC(=O)Cc2ccc(F)cc2)[nH]1`: -8%.
On to `NC(=O)[C@@H]1Cc2ccccc2CN1S(=O)(=O)N1CCCCC1`, for which the cytotoxicity at 10 µM was determined as 3.33%.
As for `Cn1cnnc1C1CCN(C(=O)c2cc(-c3ccccc3)on2)CC1`, the cytotoxicity at 10 µM came out at 3.77%.
Consider `Cc1noc(CS(=O)(=O)C(C)C(=O)N(C)c2ccccc2)n1` (stereo not given), for which the cytotoxicity at 10 µM is 9.26%.
On to `CN(C(=O)Cn1nnnc1C(C)(C)C)c1ccccc1`, for which the cytotoxicity at 10 µM is -48.4%.
Consider `CN(C)C(C(=O)Nc1nccs1)c1c(F)cccc1Cl` (stereo not given), for which the cytotoxicity at 10 µM was -44.4%.
As for `CCN(Cc1noc(CC(C)C)n1)Cc1ccccc1Cl`, the cytotoxicity at 10 µM is -50.6%.
Next, `O=C(CN1CCC(C(=O)c2cc(F)ccc2F)CC1)NC1CCCC1`: 4.93%; `CC(C)Nc1ncnc2c1CCN(C(=O)NCc1cccc(F)c1)CC2`: -110%; `CC(=O)N1CCC(c2nnc3ccc(C(=O)NCC(C)C)cn23)C1` (stereo not given): -108%.
On to `COc1nn(C)c2c1CCCN(C(=O)c1cscn1)C2`, for which the cytotoxicity at 10 µM is -97.2%.
Regarding `O=C(Cc1ccccc1)N1CCC2(CC1)CN(c1ncccn1)CCO2`, the cytotoxicity at 10 µM was -72.3%.
Regarding `COCC(=O)N1C[C@H]2CN(Cc3cccc(F)c3)C(=O)[C@H]2C1`, the cytotoxicity at 10 µM was -83.5%.
Turning to `CC(=O)N1CCC2(CCN(C(=O)c3ccc(Cl)c(C(F)(F)F)c3)C2)C1` (stereo not given), the cytotoxicity at 10 µM is -85.8%.
The same measure for `COCCC(=O)N1CCn2c(COCC3CC3)cnc2C1C` (stereo not given): 4.17%; for `O=C(CO)N1CCc2onc(Cn3cccn3)c2C1`: 0.436%.
Take `COc1ccc(CCN2C(=O)O[C@@H]3CN(C)C[C@@H]32)cc1`: the cytotoxicity at 10 µM is -2%.
Consider `COCCn1cncc1CN1CCC(C(C)=O)(c2ccccc2)CC1`, for which the cytotoxicity at 10 µM worked out at 1.92%.
Consider `Cc1ccc(OCC2CCCN(CC3CCOCC3)C2)cc1` (stereo not given), for which the cytotoxicity at 10 µM is 16.1%.
As for `COc1ccc(C(=O)C2CCCN(c3nccc(N)n3)C2)c(C)c1` (stereo not given), the cytotoxicity at 10 µM is 5.67%.
Next, `CC1(c2ccccc2)CCCN(Cc2cncn2C2CC2)C1` (stereo not given): -1.06%; `CCN(CC)C(=O)[C@@H]1C[C@@H](NC(=O)c2ccn(C(C)(C)C)c2)CN1C`: -4.12%; `Cc1cccc(=O)n1CCC(=O)N1CC[C@](C)(O)[C@H](C)C1`: 2.81%.
Next, `CNS(=O)(=O)c1ccc(CN2CCCC2c2ccc(F)cc2)cc1` (stereo not given): 11.6%; `COc1ccc(Oc2ncccc2C(N)=O)cc1CN1CCCC1`: 0.0453%.
On to `CC(C)=CCN1CCN(CCCc2ccccc2)[C@H]2CS(=O)(=O)C[C@H]21`, for which the cytotoxicity at 10 µM was -1.06%.
Regarding `C1CCC(CNC2CCSCC2)(N2CCOCC2)CC1`, the cytotoxicity at 10 µM was -14.5%.
`CCc1nc(C)sc1CNC1CCN(Cc2ccccc2)C1` (stereo not given): the cytotoxicity at 10 µM is -31.7%.
As for `Cc1cc2nc(C(C)C)cc(NC(C)c3nncn3C3CCCC3)n2n1` (stereo not given), the cytotoxicity at 10 µM was 8.91%.
For the compound `COc1cc(-c2nccn2C(C)CCn2cccn2)cc2c1OCO2` (stereo not given), the cytotoxicity at 10 µM amounted to 0.562%.
The same measure for `Cc1ccc(C(C(=O)N(C)CCc2cn[nH]c2)N(C)C)cc1` (stereo not given): 0.0341%.
Consider `Cc1ccc(CN(C)c2nccc(-c3cn(C)nc3C)n2)o1`, for which the cytotoxicity at 10 µM was 4.17%.
`CC(C)CN1CCCC1c1ccc(C(=O)Nc2ccc3[nH]nnc3c2)s1` (stereo not given): the cytotoxicity at 10 µM amounted to 19.1%.
As to `COC(=O)CC1C(=O)NCCN1c1nc2c(s1)c(C)nn2C` (stereo not given), the cytotoxicity at 10 µM was -7.36%.
The same measure for `Cc1ccnn1CC(=O)N(C)Cc1cnn(-c2ccccc2)c1`: 9%; for `Cc1nc(N2CCC(O)(c3ccc(F)cc3)CC2)c2c(C)nn(C)c2n1`: -0.503%; for `CN(C)c1nc2c(c(=O)[nH]1)CCN(C(=O)c1c[nH]c(=O)c(Cl)c1)C2`: 6.32%.
Take `CSc1ccc(CN(C(=O)c2cc(C)[nH]c(=O)c2)C2CC2)cc1`: the cytotoxicity at 10 µM is -49.5%.
Turning to `CCSCCNc1nc(-c2ccccn2)nc2c1c(C)nn2C`, the cytotoxicity at 10 µM was determined as 6.35%.
`COCCN(C)C[C@H]1C[C@H](CO)CN(C(=O)c2ccc(=O)n(C)c2)C1`: the cytotoxicity at 10 µM is -1.06%.
The same measure for `O=C(NCc1cc2ccccc2s1)c1cc(CN2CCCC(O)C2)on1` (stereo not given): -40%; for `O[C@@H]1CN(c2noc(C3CC3)n2)CC[C@H]1c1ccc2ccccc2c1`: 5.11%; for `CCc1ccccc1OCCNCCc1c[nH]cn1`: 4.69%.
Take `COc1ccc(-c2ccccc2CCN)c(OC)c1OC`: the cytotoxicity at 10 µM amounted to 2.79%.
As for `Cc1cc(C)n(CC(=O)N2Cc3cnc(C(C)(C)C)nc3C2)n1`, the cytotoxicity at 10 µM turned out to be 3.1%.
`COCCCNCc1cc(O)c2cc(C)cc(C)c2n1`: the cytotoxicity at 10 µM is -6.31%.
Next, `CC1CNC(=O)CCN1Cc1cc(O)c2cccc(F)c2n1` (stereo not given): -4.5%; `Cc1cnn(C2CN(Cc3nc(-c4ccccn4)no3)C2)c1`: 3.24%.
Regarding `COc1cccc(C(NCc2ccc(SC)cc2)c2nccn2C)c1` (stereo not given), the cytotoxicity at 10 µM is -5.54%.
With `CC(c1nc(C2CC2)no1)N1CCN(Cc2noc(C3CC3)n2)CC1` (stereo not given), the cytotoxicity at 10 µM amounted to 4.63%.
Next, `Cc1cnn(CCNCc2ccccc2C#N)c1`: -9.14%.
Take `CC(O)CN1CCN(C(=O)c2ccc(N(C)C)nn2)CC1` (stereo not given): the cytotoxicity at 10 µM is -13.4%.
Consider `COc1ccccc1C(=O)NC(C)CC(=O)O` (stereo not given), for which the cytotoxicity at 10 µM was -2.43%.
In the case of `Cc1nc(C2CCCN(C(=O)c3cccc(S(C)(=O)=O)c3)C2)no1` (stereo not given), the cytotoxicity at 10 µM is -2.33%.
With `Clc1ccc(-n2cc(CNC3CCc4ncnn4C3)cn2)cc1` (stereo not given), the cytotoxicity at 10 µM came out at 0.77%.
Next, `CNc1cc2c(nn1)CCN(C(=O)c1ccoc1)C2`: 4.6%; `CCn1c(CN2CCCC(O)(c3ccc(F)cc3)CC2)cnc1SC` (stereo not given): -0.466%.
The same measure for `COc1ccc2c(c1)C1(CCN(Cc3nccs3)CC1)N(C)CC2`: -148%; for `CCc1cnc(N2CC[C@H]3[C@@H]2CCC(=O)N3CC2CCOCC2)nc1`: 4.28%.
In the case of `O=C1NCC[C@]12CN(Cc1ccncc1)C[C@H]2c1ccccc1`, the cytotoxicity at 10 µM is -147%.
Consider `c1ccc(COC[C@H]2CC[C@H]3[C@H](CCN3Cc3ccccn3)O2)nc1`, for which the cytotoxicity at 10 µM was -84.7%.
Regarding `CCC1=N[C@@]2(CC[C@@H]3CN(Cc4ccc(Cl)cc4)C[C@@H]32)C(=O)N1C`, the cytotoxicity at 10 µM came to 1.98%.
As to `CNC(=O)[C@H]1C[C@@H]2CN(S(=O)(=O)c3cccc(C)c3)C[C@@H]2N1C`, the cytotoxicity at 10 µM was 1.59%.
Regarding `OC1(Cn2ccc3ncccc32)CCN(Cc2ccccn2)CC1`, the cytotoxicity at 10 µM came to 5.33%.
Consider `O=C(Cc1ccc(F)cc1)N1CCn2cc(Cn3cccn3)nc2C1`, for which the cytotoxicity at 10 µM was found to be 4.58%.
Consider `O=C([C@H]1C[C@H]2OCC[C@H]2N(CC2CCOCC2)C1)N1CCCCO1`, for which the cytotoxicity at 10 µM was -73.9%.
As to `Cc1ccc(CN2CCC3(CC2)C(c2ccccc2)CC(=O)N3C)o1` (stereo not given), the cytotoxicity at 10 µM was -101%.
Turning to `COCC1CN(C(=O)COc2ccccc2)Cc2ncn(C)c21` (stereo not given), the cytotoxicity at 10 µM was determined as 0.104%.
Consider `CN(Cc1cccnc1)C1CC2(CCN(Cc3ccccn3)CC2)C1`, for which the cytotoxicity at 10 µM was -84%.
With `COc1ccc2c(c1)sc(=NC(=O)CSCC(=O)Nc1nccs1)n2C`, the cytotoxicity at 10 µM is -8.36%.
